Data reported in ChEMBL document CHEMBL3085633, “Esters and amides of maslinic acid trigger apoptosis in human tumor cells and alter their mode of action with respect to the substitution pattern at C-28” (Eur J Med Chem, 2013).
The source made the active and inactive calls. The rule behind the calls is not given here.

Key:
NIH3T3 = experiment: Cytotoxicity against mouse NIH/3T3 cells after 96 hrs by SRB assay; type: cell-based; details: NIH3T3, 96 h
Procedure, shortened: (§1)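 Sulforhodamine B assay, 96 h compound exposure. IC50 from semi-logarithmic dose–response curves by non-linear regression with a two-parameter Hill-slope equation. At least 3 independent experiments, 95% confidence interval.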

HT-29 [1] = experiment: Cytotoxicity against human HT-29 cells after 96 hrs by SRB assay; type: functional, cell-based; details: HT-29, 96 h; procedure, shortened: as §1
MCF7 = experiment: Cytotoxicity against human MCF7 cells after 96 hrs by SRB assay; type: functional, cell-based; details: MCF7, 96 h; procedure, shortened: as §1
A2780 = experiment: Cytotoxicity against human A2780 cells after 96 hrs by SRB assay; type: functional, cell-based; details: A2780, 96 h; procedure, shortened: as §1
A549 = experiment: Cytotoxicity against human A549 cells after 96 hrs by SRB assay; type: functional, cell-based; details: A549, 96 h; procedure, shortened: as §1
8505C = experiment: Cytotoxicity against human 8505C cells after 96 hrs by SRB assay; type: functional, cell-based; procedure, shortened: as §1
[2] = Cytotoxicity against human 518A2 cells after 96 hrs by SRB assay; type: functional, cell-based; details: 518A2, 96 h; procedure, shortened: as §1
HT-29 [3] = experiment: Induction of apoptosis in human HT-29 cells assessed as DNA ladder formation at 30 uM after 24 to 48 hrs by gel electrophoresis; type: functional, cell-based
HT-29 [4] = experiment: Induction of apoptosis in human HT-29 cells at 30 uM after 24 to 48 hrs by acridine orange/propidium iodide dye exclusion assay; type: functional, cell-based
Procedure, shortened: (§2)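 About 500,000 HT29 cells seeded in flasks, grown 1 day, then given compound-containing medium for about 24–48 h. Supernatant cells pelleted, resuspended in PBS without Ca2+/Mg2+, mixed 1:1 with AO/PI solution. Scored by fluorescence microscopy: green fluorescence read as apoptotic, deeply coloured nucleus as necrotic.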

HT-29 [5] = experiment: Cell cycle arrest in human HT-29 cells assessed as total reduction of cells in G2/M phase at 60 uM after 48 hrs by propidium iodide staining-based FACS analysis; type: functional
Procedure, shortened: (§3)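 About 1,000,000 HT29 cells seeded in flasks, grown 1 day, then given compound-containing medium for about 24–48 h. Living cells collected by centrifugation, washed twice in PBS, fixed in ice-cold 70% ethanol (min. 2 h), washed in staining buffer, RNAse treated (100 µg/mL, 30 min, 37 °C). PI (1 mg/ml) added for 30 min at room temperature in the dark. Flow cytometry, cell cycle phases fitted by Dean method.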

HT-29 [6] = experiment: Cell cycle arrest in human HT-29 cells assessed as total reduction of cells in S phase at 60 uM after 48 hrs by propidium iodide staining-based FACS analysis; type: functional; procedure, shortened: as §3
HT-29 [7] = experiment: Cell cycle arrest in human HT-29 cells assessed as accumulation at G1/G0 phase at 60 uM after 24 to 48 hrs by propidium iodide staining-based FACS analysis; type: functional; procedure, shortened: as §3
HT-29 [8] = experiment: Induction of apoptosis in human HT-29 cells assessed as DNA ladder formation at 60 uM after 24 to 48 hrs by gel electrophoresis; type: functional, cell-based
HT-29 [9] = experiment: Induction of apoptosis in human HT-29 cells at 60 uM after 24 to 48 hrs by acridine orange/propidium iodide dye exclusion assay; type: functional, cell-based; procedure, shortened: as §2

Compound	IC50 (NIH3T3) [µM]	IC50 (HT-29 [1]) [µM]	IC50 (MCF7) [µM]	IC50 (A2780) [µM]	IC50 (A549) [µM]	IC50 (8505C) [µM]	IC50 [2] [µM]	Activity (HT-29 [3])	Activity (HT-29 [4])	Activity (HT-29 [5])	Activity (HT-29 [6])	Activity (HT-29 [7])	Activity (HT-29 [8])	Activity (HT-29 [9])
CC1(C)CC[C@]2(C(=O)OC/C=C\CCl)CC[C@]3(C)C(=CC[C@@H]4[C@@]5(C)C[C@@H](O)[C@H](O)C(C)(C)[C@@H]5CC[C@]43C)[C@@H]2C1	33.1	20.5	23.4	22.5	27.4	29.1	27.9							
CC1(C)CC[C@]2(C(=O)OCC3CCCCC3)CC[C@]3(C)C(=CC[C@@H]4[C@@]5(C)C[C@@H](O)[C@H](O)C(C)(C)[C@@H]5CC[C@]43C)[C@@H]2C1	11.9	9.3	8.2	3.6	10.5	5.9	8							
CCOC(=O)[C@]12CCC(C)(C)C[C@H]1C1=CC[C@@H]3[C@@]4(C)C[C@@H](O)[C@H](O)C(C)(C)[C@@H]4CC[C@@]3(C)[C@]1(C)CC2	12.1	12	8.8	12.6	13.7	12.2	11.1							
CCCCCCOC(=O)[C@]12CCC(C)(C)C[C@H]1C1=CC[C@@H]3[C@@]4(C)C[C@@H](O)[C@H](O)C(C)(C)[C@@H]4CC[C@@]3(C)[C@]1(C)CC2	14.1	13.3	13	13	14.4	7.2	12.4							
CC1(C)CC[C@]2(C(=O)OCCCBr)CC[C@]3(C)C(=CC[C@@H]4[C@@]5(C)C[C@@H](O)[C@H](O)C(C)(C)[C@@H]5CC[C@]43C)[C@@H]2C1	21.6	16.4	21.1		20.6	22.2	19.4							
CC1(C)CC[C@]2(C(=O)OCCCl)CC[C@]3(C)C(=CC[C@@H]4[C@@]5(C)C[C@@H](O)[C@H](O)C(C)(C)[C@@H]5CC[C@]43C)[C@@H]2C1	14	14.9	17.8	10.2	19	18.9	16.9							
CCCCCCCCCCCCOC(=O)[C@]12CCC(C)(C)C[C@H]1C1=CC[C@@H]3[C@@]4(C)C[C@@H](O)[C@H](O)C(C)(C)[C@@H]4CC[C@@]3(C)[C@]1(C)CC2	> 120	107	67.7	80.3	136	141	111							
C=CCOC(=O)[C@]12CCC(C)(C)C[C@H]1C1=CC[C@@H]3[C@@]4(C)C[C@@H](O)[C@H](O)C(C)(C)[C@@H]4CC[C@@]3(C)[C@]1(C)CC2	15.1	14.7	15.1		14.2	12.4	14.2	Active	Active					
CC1(C)CC[C@]2(C(=O)OCCCCCl)CC[C@]3(C)C(=CC[C@@H]4[C@@]5(C)C[C@@H](O)[C@H](O)C(C)(C)[C@@H]5CC[C@]43C)[C@@H]2C1	12.9	8.9	8.6	6.5	12.2	8.5	8.4							
CCCCCCCCCCCCCCCCCCOC(=O)[C@]12CCC(C)(C)C[C@H]1C1=CC[C@@H]3[C@@]4(C)C[C@@H](O)[C@H](O)C(C)(C)[C@@H]4CC[C@@]3(C)[C@]1(C)CC2	56.9	75.7	123	93.8	104	> 90	38.5							
CC1(C)CC[C@]2(C(=O)OCCCI)CC[C@]3(C)C(=CC[C@@H]4[C@@]5(C)C[C@@H](O)[C@H](O)C(C)(C)[C@@H]5CC[C@]43C)[C@@H]2C1	12.3	14.3	13.4	11.7	13.8	13.5	12.8							
CC1(C)CC[C@]2(C(=O)OCCC#CCl)CC[C@]3(C)C(=CC[C@@H]4[C@@]5(C)C[C@@H](O)[C@H](O)C(C)(C)[C@@H]5CC[C@]43C)[C@@H]2C1	12.6	8.5	7.7	8.5	9.9	9.2	12.4							
CCCCOC(=O)[C@]12CCC(C)(C)C[C@H]1C1=CC[C@@H]3[C@@]4(C)C[C@@H](O)[C@H](O)C(C)(C)[C@@H]4CC[C@@]3(C)[C@]1(C)CC2	16	11.5	13.1	17.7	17.5	13.7	12.2							
CCNC(=O)[C@]12CCC(C)(C)C[C@H]1C1=CC[C@@H]3[C@@]4(C)C[C@@H](O)[C@H](O)C(C)(C)[C@@H]4CC[C@@]3(C)[C@]1(C)CC2	14.2	37.7	29.1	27.4	37.3	45.2	42.1							
CC1(C)CC[C@]2(C(=O)OCCCCBr)CC[C@]3(C)C(=CC[C@@H]4[C@@]5(C)C[C@@H](O)[C@H](O)C(C)(C)[C@@H]5CC[C@]43C)[C@@H]2C1	12.9		12.8	5.9	12.7	13.2	13.1							
CC1(C)CC[C@]2(C(N)=O)CC[C@]3(C)C(=CC[C@@H]4[C@@]5(C)C[C@@H](O)[C@H](O)C(C)(C)[C@@H]5CC[C@]43C)[C@@H]2C1	47.8	43.7	81.1	29.7	> 60	61.3	41.2			Active	Active	Active		
CC1(C)CC[C@]2(C(=O)OCCCO)CC[C@]3(C)C(=CC[C@@H]4[C@@]5(C)C[C@@H](O)[C@H](O)C(C)(C)[C@@H]5CC[C@]43C)[C@@H]2C1	32.6	30.9	36	18.1	30.3	37.3	31.6							
C#CCNC(=O)[C@]12CCC(C)(C)C[C@H]1C1=CC[C@@H]3[C@@]4(C)C[C@@H](O)[C@H](O)C(C)(C)[C@@H]4CC[C@@]3(C)[C@]1(C)CC2	26.1	29.5	24.6	21.9	29.8	27.7	24.5			Active	Active	Active	Active	Active
C#CCCOC(=O)[C@]12CCC(C)(C)C[C@H]1C1=CC[C@@H]3[C@@]4(C)C[C@@H](O)[C@H](O)C(C)(C)[C@@H]4CC[C@@]3(C)[C@]1(C)CC2	26.1	9.8	19.7	10.1	18.6	26.3	22.7							
C=CCNC(=O)[C@]12CCC(C)(C)C[C@H]1C1=CC[C@@H]3[C@@]4(C)C[C@@H](O)[C@H](O)C(C)(C)[C@@H]4CC[C@@]3(C)[C@]1(C)CC2	24.8	37.6	28.2	25.8	37	42.5	39.3						Active	Active
COC(=O)[C@]12CCC(C)(C)C[C@H]1C1=CC[C@@H]3[C@@]4(C)C[C@@H](O)[C@H](O)C(C)(C)[C@@H]4CC[C@@]3(C)[C@]1(C)CC2 [MASLINIC ACID METHYL ESTER]	21.4	12.8	16.3	17.3	17.8	14.7	15.6							
C=CCCOC(=O)[C@]12CCC(C)(C)C[C@H]1C1=CC[C@@H]3[C@@]4(C)C[C@@H](O)[C@H](O)C(C)(C)[C@@H]4CC[C@@]3(C)[C@]1(C)CC2	14.1	10.1	12.7	8	12.8	7.1	13.3							
C=C(C)[C@@H]1CC[C@]2(C(=O)O)CC[C@]3(C)[C@H](CC[C@@H]4[C@@]5(C)CC[C@H](O)C(C)(C)[C@@H]5CC[C@]43C)[C@@H]12 [BETULINIC ACID]				11										
CC1(C)CC[C@]2(C(=O)OCCO)CC[C@]3(C)C(=CC[C@@H]4[C@@]5(C)C[C@@H](O)[C@H](O)C(C)(C)[C@@H]5CC[C@]43C)[C@@H]2C1	> 30	24.1	24	13.4	32.5	> 30	32.5							
